# Screening data: PubChem BioAssay, The Scripps Research Institute Molecular Screening Center
# CHRM5 antagonist: human M5 muscarinic receptor antagonists, primary screen, CHO cells, Fluo-8 calcium fluorescence; CHO-hM5 cells, ACh EC80; Muscarinic acetylcholine receptor M5 (Homo sapiens), P08912; inhibition, % at 3 µM; 0.59% of 360,000 active;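 active means inhibition above a per-plate cutoff, the mean of that plate's test compounds plus 3 SD, cut at about 27% in these data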;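 further: 0% = acetylcholine EC80 with DMSO and 100% = DMSO without agonist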
# M5 ag: human M5 muscarinic receptor agonists, primary screen, CHO-K1 cells, Fluo-8 calcium fluorescence. activation, % at 3 µM. AID 624037, 2012. 0.19% of 360,000 active. CHO-K1 hM5 cells; 0% DMSO wells, 100% maximal acetylcholine response;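 active means activation above the run's mean over test compounds plus 3 SD, cut at about 23% in these data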;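 further: signal is peak over basal fluorescence ratio across the kinetic read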
# CHRM5 PAM: human M5 muscarinic receptor positive allosteric modulators, primary screen, CHO-K1 cells, Fluo-8 calcium fluorescence. Muscarinic acetylcholine receptor M5 (Homo sapiens), P08912. CHO-K1 hM5, ACh EC20 PAM; 0% = ACh EC20, 100% = ACh EC100. activation, % at 3 µM. 0.3% of 360,000 active. AID 624038, 2012;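 active means activation above the run cutoff, the mean activation of all test compounds plus 3 SD, cut at about 18% in these data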
#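 Assay system: CHO-K1 hM5 cells. Also added: acetylcholine at EC20 concentration, added after compound. Dosing: 3 µM, single dose. Times: compound preincubation 140 s before EC20 acetylcholine addition. Signal: Fluo-8 calcium fluorescence. Measure: % activation relative to EC20 and EC100 ACh responses. Repeats: singlicate, one well per test compound.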
# CHRM4 PAM: human M4 muscarinic receptor positive allosteric modulators, primary screen, CHO-K1 cells, Fluo-8 calcium fluorescence; Muscarinic acetylcholine receptor M4 (Homo sapiens), P08173; CHO-K1 hM4/Gqi5, ACh EC20; 0% = ACh EC20, 100% = maximal ACh; activation, % at 3 µM; 0.4% of 360,000 active; AID 624126, 2012;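 active means activation above its plate's cutoff, the mean activation of sample wells plus 3 SD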
# Target sequence (P08173 whole entry, looked up): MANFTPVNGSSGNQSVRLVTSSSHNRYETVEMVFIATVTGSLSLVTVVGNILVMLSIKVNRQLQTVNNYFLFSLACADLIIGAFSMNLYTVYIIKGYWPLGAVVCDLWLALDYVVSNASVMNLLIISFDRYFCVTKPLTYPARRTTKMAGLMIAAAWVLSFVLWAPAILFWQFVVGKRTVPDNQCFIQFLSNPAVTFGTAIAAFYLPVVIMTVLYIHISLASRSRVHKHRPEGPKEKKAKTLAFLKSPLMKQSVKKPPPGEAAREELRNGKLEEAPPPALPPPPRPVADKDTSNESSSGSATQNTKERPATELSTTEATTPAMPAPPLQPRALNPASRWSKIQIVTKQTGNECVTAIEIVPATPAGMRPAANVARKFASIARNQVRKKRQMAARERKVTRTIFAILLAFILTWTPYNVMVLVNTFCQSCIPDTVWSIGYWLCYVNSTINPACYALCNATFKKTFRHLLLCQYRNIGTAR
# M4 ag: human M4 muscarinic receptor agonists, primary screen, CHO-K1 cells, Fluo-8 calcium fluorescence; 0.14% of 360,000 active; Muscarinic acetylcholine receptor M4 (Homo sapiens), P08173; activation, % at 3 µM; CHO-K1 hM4/Gqi5; vehicle 0%, full acetylcholine response 100%; AID 624127, 2012;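 active means activation above the run mean over all test wells plus 3 SD, cut at about 32% in these data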;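 further: peak over basal fluorescence ratio per well then scaled between controls; 0% = DMSO wells and 100% = acetylcholine at EC100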
# M4 antag: human M4 muscarinic receptor antagonists, primary screen, CHO cells, Fluo-8 calcium fluorescence. Muscarinic acetylcholine receptor M4 (Homo sapiens), P08173. CHO-hM4 cells, ACh EC80. inhibition, % at 3 µM. 0.73% of 360,000 active. AID 624125, 2012;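 active means inhibition above its plate's cutoff, the mean inhibition of sample wells plus 3 SD, cut at about 27% in these data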;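 further: 0% = acetylcholine EC80 with DMSO and 100% = DMSO without agonist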
# Active calls of the source: *; ! = not active in a repeat. A selection: hits, their analogues and other compounds. The true share with any hit is near 1.8%.
SMILES,CHRM5 antagonist,M5 ag,CHRM5 PAM,CHRM4 PAM,M4 ag,M4 antag
Cc1ccc(S(=O)(=O)Nc2ccc3c(c2)CC(=O)N([C@H](C)CO)C[C@@H](C)[C@H](CN(C)S(=O)(=O)c2ccccc2)O3)cc1,9.5,-2.1,-0.7,-21.1,-0.6,32.6*
O=C(Nc1nc2ccccc2s1)C1CCN(S(=O)(=O)c2cc([N+](=O)[O-])ccc2Cl)CC1,38.9*,-4.2,-30.2,-33.9,17.4,32.6*
C[C@@H](CO)NC(=O)[C@H]1O[C@@H](n2cnc3c(N)ncnc32)[C@H](O)[C@@H]1O,2.1,3.7,3.3,0.6,0.3,0.0
CCCCOC(=O)CSc1nc(N)c(C#N)c(-c2ccc(OC)cc2)c1C#N,-21.2,-4.1,23.1*,7.0,0.8,-15.0
O=C(COC(=O)C1(c2ccccc2F)CCCC1)NC1CCS(=O)(=O)C1 (centres undefined),-7.6,1.5,1.2,24.3*,1.4,-15.6
Nc1nc2ccccc2cc1C(=O)NCc1ccc(-c2ccccc2)cc1,31.5*,9.7,-17.1,-3.9,16.7,18.8
Cc1ccc(Oc2ncccc2/C=N/OCc2ccc(Cl)cc2Cl)cc1,-5.6,-1.3,1.8,4.0,0.1,-3.9
Cc1ccnc(SCc2cc(=O)c(OC(=O)c3ccc(Br)o3)co2)n1,17.4,0.3,34.4*,2.8,0.3,8.6
COc1cccc(CNC(=O)C(C)n2ccc3cc(S(=O)(=O)N4CCCCCC4)ccc32)c1 (centres undefined),4.3,-0.7,-3.1,-11.5,2.7,3.9
CC(C)(C)[C@H]1C=C(C(=O)NC2CC2)O[C@@H](OCCCCO)C1,3.6,0.7,8.3,1.3,1.4,7.7
COc1ccc2c(c1)CC(N1CCN(C)CC1)c1cc(OC)ccc1S2 (centres undefined),7.4,-18.0,-10.4,-15.4,11.9,4.5
Cc1sc[n+](CC(=O)c2ccc(Br)cc2)c1C,15.1,-6.3,-5.5,-4.1,0.3,3.1
CC(C)N=C(NS(=O)(=O)c1ccc(Br)cc1)c1ccc(Cl)cc1,8.2,-2.8,1.4,3.0,1.7,0.5
CCN(CC)CCN1C(=O)C(=O)/C(=C(/O)c2c(C)[nH]c(C(=O)OC)c2C)C1c1ccc(C)o1 (centres undefined),11.0,4.1,-5.0,-0.5,7.8,-3.7
CC1CC(C)(C)CC2(C1)NC(=O)N(CC(=O)OCC(=O)Nc1cc(S(=O)(=O)N3CCCCC3)ccc1Cl)C2=O (centres undefined),4.9,2.4,0.4,6.5,1.7,-14.8
Cc1ccc(S(=O)(=O)NCCC(=O)N2CCC(C(N)=O)CC2)cc1C,-4.7,-2.4,1.9,26.4*,0.0,-24.4
O=C(c1cccc(S(=O)(=O)N2CCOCC2)c1)N1CCC(Cc2ccccc2)CC1,1.4,0.9,-1.6,4.6,5.1,-18.5
CC(CC(=O)Nc1nnc(CC(C)(C)C)s1)c1ccccc1 (centres undefined),-7.8,4.1,21.6*,1.8,0.6,-9.9
C=CCN(CC=C)C(=O)CN1C(=O)NC(c2ccccc2)(c2ccccc2)C1=O,-6.9,0.7,2.4,17.8*,3.2,-36.5
C/C(=N\NC(=O)CSc1nc2ccccc2s1)c1ccco1,7.8,1.3,21.1*,4.7,0.8,1.8
Cc1cc(C)cc(N2CCCn3c2nc2c3c(=O)[nH]c(=O)n2C)c1,0.4,-8.9,0.3,3.4,-1.9,-13.4
CC1CCN(Cc2ccc(NC(=O)C3CCN(c4nnc(-n5cccc5)s4)CC3)cc2)CC1,-4.4,-5.1,-5.3,-16.1,4.6,33.3*
CCN1CCN(Cc2ccc(C(=O)Nc3ccc(C)c(NCc4cnc(NC(=O)OC)cn4)c3)cc2C(F)(F)F)CC1,4.8,-3.4,-4.7,-4.1,-0.2,33.1*!
Cc1[nH]c2ccccc2c1C(=O)CSc1nc2ccccc2c(=O)n1CCCN1CCOCC1,19.7,4.3,-19.6,-13.7,25.4,26.7*
CC(=O)NNC(=O)C(O)(c1ccccc1)c1ccccc1,-6.4,-1.4,0.6,-1.8,0.0,3.8
SMILES,CHRM5 antagonist,M5 ag,CHRM5 PAM,CHRM4 PAM,M4 ag,M4 antag
CN(C)c1ccc(/C=C(/C#N)C(=O)Nc2nc3c(s2)CCN(Cc2ccccc2)C3)cc1,24.3,48.8*,-27.6,-4.7,13.7,8.8
Cc1ccn2c(=O)c(NC(=O)c3ccc(Br)o3)c(C)nc2c1,1.6,0.4,-7.0,22.6*,0.9,6.8
Cc1cc(NC(=O)CSCC(=O)Nc2ccc(Cl)c(C(F)(F)F)c2)no1,9.9,2.0,-8.3,0.3,3.6,-5.0
Cc1cccc(N2CCN(C(=O)c3ccccc3OCc3c(C)noc3C)CC2)c1C,7.0,1.3,-2.0,5.0,7.8,-10.2
CCCNC(=O)Cn1c(=O)/c(=C\c2ccc(-c3ccc([N+](=O)[O-])cc3)o2)s/c1=C\C(=O)C(C)(C)C,26.8,25.3*,-7.4,-4.4,31.5,17.9
COc1ccc(S(=O)(=O)N2CCC(O)(c3ccc(Cl)cc3)CC2)cc1,1.9,-5.7,-13.5,-6.7,5.0,8.7
CC(C)(C)n1nnnc1C(c1cc2ccccc2o1)N(CCC#N)Cc1ccccc1 (centres undefined),7.1,-0.3,-5.4,-3.9,-1.5,-4.0
CCC1CCCCN1S(=O)(=O)c1ccc(S(=O)(=O)N(Cc2ccccn2)CC2CCCO2)cc1 (centres undefined),4.5,-2.7,-5.1,-16.1,5.6,6.3
CCCCN(C(=O)C1CCCC1)c1c(N)n(CC(C)C)c(=O)[nH]c1=O,-10.1,4.2,6.0,27.3*,1.1,-19.8
O=[N+]([O-])c1ccc(Oc2ccc(S(=O)(=O)Nc3ccccc3)cc2)cc1,42.6*,18.6,-21.3,-40.1,38.7*,53.1*
CN1CCC(n2[nH]c(-c3ccccc3)c(Cc3ccccc3)c2=O)CC1,97.9*,-12.7,-37.1,-10.7,1.6,98.4*
CCC(=O)Nc1ccc(C(=O)NNC(=O)CCCCC(=O)NNC(=O)c2ccc(NC(=O)CC)cc2)cc1,4.9,0.7,-4.1,2.5,-0.2,-16.0
O=C(CCCN1C(=O)c2ccccc2C1=O)Nc1ccc(S(=O)(=O)N2CCOCC2)cc1,7.0,-4.1,-6.1,11.2,2.2,27.5*
O=C(c1ccncc1)N(Cc1ccccc1)Cc1nc2ccccc2c(=O)[nH]1,-3.3,6.5,29.1*,-2.0,2.3,-6.2
